Measured values as given in ChEMBL document CHEMBL3091393, “Antioxidant activities of 5-hydroxyoxindole and its 3-hydroxy-3-phenacyl derivatives: the suppression of lipid peroxidation and intracellular oxidative stress” (Bioorg Med Chem, 2013).
pIC50: −log10 of the molar value. Active and inactive are the calls of the source. The calls are words filed in the database; no cut-off is given here.

Experiments:
HL-60 [1] = assay: Cytotoxicity against human HL60 cells assessed as reduction of cell viability at 100 uM after 24 hrs by trypan blue dye exclusion test; type: cell-based; settings: hl-60, 24 h
Outline: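 HL60 cells at 1.0 × 10⁶/well exposed to compound (100 μM, 1% DMSO final) for 24 h at 37 °C, 5% CO2. Cells pelleted and resuspended in PBS(−). Viable cells counted by trypan blue exclusion on an automated counter.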

HL-60 [2] = assay: Antioxidant activity in human HL60 cells assessed as reduction of H2O2-induced intracellular oxidative stress at 10 uM after 1 hr using DCFH-DA by FACS analysis; type: functional, cell-based
Outline: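 HL60 cells (RPMI-1640, 5% heat-inactivated FBS, 37 °C, 5% CO2) at 1.0 × 10⁶/well loaded with DCFH-DA (10 μM, 15 min), washed, then pretreated 1 h with compound (10 μM, 1% DMSO final). H2O2 (200 μM) added for 1 h; water for controls. Fluorescence (ex 488/em 530 nm) measured by flow cytometry on about 10,000 cells per sample.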

[3] = Octanol-water partition coefficient, logKOW of the compound; type: physicochemical; settings: read-out: log KOW
Liver microsome = assay: Antioxidant activity against tert-butylhydroperoxide-induced lipid peroxidation in rat liver microsomes after 20 mins by TBARS method; type: functional
Outline: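 Kept on ice, then peroxidation started with tert-butylhydroperoxide (1 mM) and run 37 °C, 20 min. Stopped with BHT, then TCA/TBA at 85 °C for 20 min. TBARS read as A535−A600. IC50 is the mean of 3 independent trials.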

[4] = system: Radical scavenging activity; assay: Antioxidant activity assessed as DPPH free radical scavenging activity by spectroscopic analysis; type: functional

SMILES	logP [3]	pIC50 (Liver microsome)	Activity (HL-60 [1])	Activity (HL-60 [2])	Activity [4] [×10³ /M/s]
CC(=O)CC1(O)C(=O)Nc2ccc(O)cc21 (stereo not given)	0.44	< 3.52	Non-toxic	inactive	0.74
O=C(CC1(O)C(=O)Nc2ccc(O)cc21)c1ccccc1 (stereo not given)	1.07	3.62	Non-toxic	Active	1.9
O=C1Cc2cc(O)ccc2N1	0.7	3.52	Non-toxic	Active	9.2
O=C(CC1(O)C(=O)Nc2ccc(O)cc21)c1ccc(C(F)(F)F)cc1 (stereo not given)	2.89	4.10	–	Active	1.6
COc1ccc(C(=O)CC2(O)C(=O)Nc3ccc(O)cc32)cc1 (stereo not given)	1.74	3.65	Non-toxic	Active	1.5
Oc1nc(O)c2nc(O)[nH]c2n1 [URIC ACID]	–	< 3.52	–	inactive	0.63

Continued, in another order:

logP [3]	pIC50 (Liver microsome)	SMILES	Activity (HL-60 [1])	Activity (HL-60 [2])	Activity [4] [×10³ /M/s]
2.45	3.92	O=C(CC1(O)C(=O)Nc2ccc(O)cc21)c1ccc(Cl)cc1 (stereo not given)	Toxic	Active	2.4
2.81	4.26	O=C(CC1(O)C(=O)Nc2ccc(O)cc21)c1ccc(I)cc1 (stereo not given)	–	Active	2.2
2.2	3.80	Cc1ccc(C(=O)CC2(O)C(=O)Nc3ccc(O)cc32)cc1 (stereo not given)	Non-toxic	Active	1.8
2.55	4.12	O=C(CC1(O)C(=O)Nc2ccc(O)cc21)c1ccc(Br)cc1 (stereo not given)	Toxic	Active	1.2
1.85	4.40	O=C(CC1(O)C(=O)Nc2ccc(O)cc21)c1ccc([N+](=O)[O-])cc1 (stereo not given)	–	Active	2.5
1.93	4.02	O=C(CC1(O)C(=O)Nc2ccc(O)cc21)c1ccc(F)cc1 (stereo not given)	Toxic	Active	1.5
1.91	3.82	N#Cc1ccc(C(=O)CC2(O)C(=O)Nc3ccc(O)cc32)cc1 (stereo not given)	Toxic	Active	1.7
